Experimental data as given in ChEMBL document CHEMBL1649163, “Surfactants, aromatic and isoprenoid compounds, and fatty acid biosynthesis inhibitors suppress Staphylococcus aureus production of toxic shock syndrome toxin 1” (2009).

Assays:
Assay type in all cases: functional
Staphylococcus aureus [1] = assay: Effect on growth in Staphylococcus aureus MN8 at 0.75 mM after 24 hrs (reference value: 100%)
Procedure, shortened: (§1)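 Test-tube growth assay: 10 ml growth medium (brain heart infusion with 10% fetal bovine serum, MgCl2, L-glutamine) inoculated to 5 × 10^6 CFU/ml from a 24 h 37°C preculture. Compound diluted in medium, or dissolved in methanol with methanol-matched controls. After 24 h at 37°C with 5% CO2, OD600 and viable counts read. Growth given as % of CFU/ml of untreated controls in the same experiment.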

Staphylococcus aureus [2] = assay: microbe, parasite or virus in culture; conditions: 24 h
Staphylococcus aureus [3] = assay: microbe, parasite or virus in culture; conditions: 24 h; remark: listed apart in the source
Staphylococcus aureus [4] = assay: Effect on growth in Staphylococcus aureus MN8 at 120.00 mM after 24 hrs (reference value: 100%); procedure, shortened: as §1
Staphylococcus aureus [5] = assay: microbe, parasite or virus in culture; conditions: 24 h; remark: listed apart in the source
Staphylococcus aureus [6] = assay: Effect on growth in Staphylococcus aureus MN8 at 80.00 mM after 24 hrs (reference value: 100%); procedure, shortened: as §1
Staphylococcus aureus [7] = assay: Effect on growth in Staphylococcus aureus MN8 at 10.7 mM after 24 hrs (reference value: 100%); procedure, shortened: as §1
Staphylococcus aureus [8] = assay: microbe, parasite or virus in culture; conditions: 24 h; remark: listed apart in the source
Staphylococcus aureus [9] = assay: Effect on growth in Staphylococcus aureus MN8 at 0.05 mM after 24 hrs (reference value: 100%); procedure, shortened: as §1
Staphylococcus aureus [10] = assay: Effect on growth in Staphylococcus aureus MN8 at 0.01 mM after 24 hrs (reference value: 100%); procedure, shortened: as §1
Staphylococcus aureus [11] = assay: microbe, parasite or virus in culture; conditions: 24 h; remark: listed apart in the source
Staphylococcus aureus [12] = assay: Effect on growth in Staphylococcus aureus FRI-1187 at 0.05 mM after 24 hrs (reference value: 100%); procedure, shortened: as §1
Staphylococcus aureus [13] = assay: microbe, parasite or virus in culture; conditions: 24 h; remark: listed apart in the source
Staphylococcus aureus [14] = assay: Effect on growth in Staphylococcus aureus FRI-1187 at 0.50 mM after 24 hrs (reference value: 100%); procedure, shortened: as §1
Staphylococcus aureus [15] = assay: Effect on growth in Staphylococcus aureus MN8 at 0.50 % after 24 hrs (reference value: 100%); procedure, shortened: as §1
Staphylococcus aureus [16] = assay: Effect on growth in Staphylococcus aureus MN8 at 0.10 % after 24 hrs (reference value: 100%); procedure, shortened: as §1
Staphylococcus aureus [17] = system: Staphylococcus aureus
Staphylococcus aureus [18] = system: Staphylococcus aureus; remark: listed apart in the source
Staphylococcus aureus [19] = assay: Effect on growth in Staphylococcus aureus MN8 at 3.20 mM after 24 hrs (reference value: 100%); procedure, shortened: as §1
Staphylococcus aureus [20] = assay: Effect on growth in Staphylococcus aureus MN8 at 6.40 mM after 24 hrs (reference value: 100%); procedure, shortened: as §1
Staphylococcus aureus [21] = assay: microbe, parasite or virus in culture; conditions: 24 h; remark: listed apart in the source
Staphylococcus aureus [22] = assay: microbe, parasite or virus in culture; conditions: 24 h; remark: listed apart in the source
Staphylococcus aureus [23] = assay: Effect on growth in Staphylococcus aureus MN8 at 9.8 mM after 24 hrs (reference value: 100%); procedure, shortened: as §1
Staphylococcus aureus [24] = assay: microbe, parasite or virus in culture; conditions: 24 h; remark: listed apart in the source
Staphylococcus aureus [25] = assay: Effect on growth in Staphylococcus aureus MN8 at 0.65 mM after 24 hrs (reference value: 100%); procedure, shortened: as §1
Staphylococcus aureus [26] = assay: microbe, parasite or virus in culture; conditions: 24 h; remark: listed apart in the source
Staphylococcus aureus [27] = assay: Effect on growth in Staphylococcus aureus MN8 at 6.50 mM after 24 hrs (reference value: 100%); procedure, shortened: as §1
Staphylococcus aureus [28] = assay: microbe, parasite or virus in culture; conditions: 24 h; remark: listed apart in the source
Staphylococcus aureus [29] = assay: Effect on growth in Staphylococcus aureus MN8 at 2.50 mM after 24 hrs (reference value: 100%); procedure, shortened: as §1
Staphylococcus aureus [30] = assay: microbe, parasite or virus in culture; conditions: 24 h; remark: listed apart in the source
Staphylococcus aureus [31] = assay: microbe, parasite or virus in culture; conditions: 24 h; remark: listed apart in the source
Staphylococcus aureus [32] = assay: Effect on growth in Staphylococcus aureus MN8 at 10.00 mM after 24 hrs (reference value: 100%); procedure, shortened: as §1
Staphylococcus aureus [33] = assay: microbe, parasite or virus in culture; conditions: 24 h; remark: listed apart in the source
Staphylococcus aureus [34] = assay: Effect on growth in Staphylococcus aureus MN8 at 5.00 mM after 24 hrs (reference value: 100%); procedure, shortened: as §1

`C=CC(C)(O)CCC=C(C)C` (centres undefined) [LINALOOL] gave an Activity (Staphylococcus aureus [1]) of 121.6% and an inhibition at 750 µM (Staphylococcus aureus [2]) of 12.2%.
Work on `C/C=C/C/C=C/CCC(=O)[C@H]1O[C@H]1C(N)=O` [CERULENIN] yielded an inhibition at 120000 µM (Staphylococcus aureus [3]) of 10.7%, an Activity (Staphylococcus aureus [4]) of 50% and an inhibition at 80000 µM (Staphylococcus aureus [5]) of 8.4%. It also gave an Activity (Staphylococcus aureus [6]) of 235.1%.
Compound `CCCCCCCCCCCC1=NCC[N+]1(CCOCC(=O)[O-])CC(=O)[O-].[Na+].[Na+].[OH-]` (centres undefined) [DISODIUM LAUROAMPHODIACETATE] has an Activity (Staphylococcus aureus [7]) of 11.3% and an inhibition at 10700 µM (Staphylococcus aureus [8]) of 1%.
Compound `Oc1cc(Cl)ccc1Oc1ccc(Cl)cc1Cl` [TRICLOSAN] has an Activity (Staphylococcus aureus [9]) of 0%, an Activity (Staphylococcus aureus [10]) of 5.6% and an inhibition at 500 µM (Staphylococcus aureus [11]) of 3.7%. It also gave an Activity (Staphylococcus aureus [12]) of 136.4%, an inhibition at 50 µM (Staphylococcus aureus [13]) of 9.9% and an Activity (Staphylococcus aureus [14]) of 35.5%.
For `NC(=O)c1ccccc1O` [SALICYLAMIDE], the Activity (Staphylococcus aureus [15]) was 14.5%, the Activity (Staphylococcus aureus [16]) was 61.5% and the “inhibition (INH)” value (Staphylococcus aureus [17]) was 49.2%. For the same compound, the “inhibition (INH)” value (Staphylococcus aureus [18]) was 11.3%.
For `CC(=O)N[C@@H](Cc1ccc(O)cc1)C(=O)O` [ACETYL TYROSINE], the Activity (Staphylococcus aureus [15]) was 19.9%, the Activity (Staphylococcus aureus [16]) was 47.5% and the “inhibition (INH)” value (Staphylococcus aureus [17]) was 71.5%. For the same compound, the “inhibition (INH)” value (Staphylococcus aureus [18]) was 47.1%.
With `COC(=O)c1ccc(O)cc1` [METHYLPARABEN] the Activity (Staphylococcus aureus [16]) was 21.4% and the “inhibition (INH)” value (Staphylococcus aureus [17]) was 20.7%.
`CC1CCC(C(C)C)C(O)C1` (centres undefined) [MENTHOL] was tested, and the Activity (Staphylococcus aureus [19]) was 119.5%, the Activity (Staphylococcus aureus [20]) was 32.2% and the inhibition at 3200 µM (Staphylococcus aureus [21]) was 24.4%. For the same compound, the inhibition at 6400 µM (Staphylococcus aureus [22]) was 1.8%.
With `OCCOc1ccccc1` [PHENOXYETHANOL] the Activity (Staphylococcus aureus [15]) was 32.3%, the Activity (Staphylococcus aureus [16]) was 54.3% and the “inhibition (INH)” value (Staphylococcus aureus [17]) was 42.3%. The “inhibition (INH)” value (Staphylococcus aureus [18]) was 25.1%.
Compound `CCCCCCCCCCCCOCCOCCOCCOC(=O)CC(C(=O)[O-])S(=O)(=O)[O-].[Na+].[Na+]` (centres undefined) [DISODIUM LAURETH SULFOSUCCCINATE] has an Activity (Staphylococcus aureus [23]) of 10.3% and an inhibition at 9800 µM (Staphylococcus aureus [24]) of 0.6%.
In the case of `CC1=CCC(O)(C(C)C)CC1` (centres undefined) [TERPINEOL], the Activity (Staphylococcus aureus [25]) was 112.7%, the inhibition at 6500 µM (Staphylococcus aureus [26]) was 12.4% and the Activity (Staphylococcus aureus [27]) was 90.5%. The inhibition at 650 µM (Staphylococcus aureus [28]) was 82.3%.
For `CCCCCCCCCCCCCCOCCOCCOCCOC(=O)CCCCCCCCCCCCC`, the Activity (Staphylococcus aureus [29]) was 106.6%, the inhibition at 2500 µM (Staphylococcus aureus [30]) was 64.9% and the inhibition at 5000 µM (Staphylococcus aureus [31]) was 47.4%. For the same compound, the Activity (Staphylococcus aureus [32]) was 143.3%, the inhibition at 10000 µM (Staphylococcus aureus [33]) was 22.2% and the Activity (Staphylococcus aureus [34]) was 108%.
For `O=C(O)c1cc(O)c(O)c(O)c1` [GALLIC ACID], the Activity (Staphylococcus aureus [15]) was 2.6%, the Activity (Staphylococcus aureus [16]) was 45% and the “inhibition (INH)” value (Staphylococcus aureus [17]) was 41.4%. For the same compound, the “inhibition (INH)” value (Staphylococcus aureus [18]) was 8.7%.
For `OCc1ccccc1` [BENZYL ALCOHOL], the Activity (Staphylococcus aureus [15]) was 8.9%, the Activity (Staphylococcus aureus [16]) was 49.7% and the “inhibition (INH)” value (Staphylococcus aureus [17]) was 43.5%. The “inhibition (INH)” value (Staphylococcus aureus [18]) was 13.8%.
In the case of `O=C(O)c1ccccc1O` [SALICYLIC ACID], the Activity (Staphylococcus aureus [16]) was 31% and the “inhibition (INH)” value (Staphylococcus aureus [17]) was 26.3%.
